# According to ChEMBL document CHEMBL1772952 (J Med Chem, 2011):
# Activity calls are given as the source filed them. The rule behind the calls is not given here.
# Legend:
# [1] = organism: Rattus norvegicus; test: Selectivity ratio of Ki for DAT in rat striatum to Ki for NET in rat cerebral cortex; format: tissue-based
# Procedure, shortened: (§1)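 Ratio of Ki values from [3H]substrate uptake inhibition: [3H]dopamine for DAT in rat striatum, and [3H]serotonin for SERT or [3H]norepinephrine for NET in rat cerebral cortex. Each Ki came from an IC50 fitted over at least five triplicate concentrations, converted by Cheng-Prusoff.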
# [2] = organism: Rattus norvegicus; test: Selectivity ratio of Ki for DAT in rat striatum to Ki for SERT in rat cerebral cortex; format: tissue-based; procedure, shortened: as §1
# [3] = organism: Rattus norvegicus; test: Selectivity ratio of Ki for SERT in rat cerebral cortex to Ki for NET in rat cerebral cortex; format: tissue-based; procedure, shortened: as §1
# [4] = biological target: Sodium-dependent serotonin transporter (Rattus norvegicus, UniProt P31652); test: Inhibition of SERT in rat cerebral cortex assessed as [3H]serotonin accumulation; format: tissue-based
# Sodium-dependent serotonin transporter, sequence (P31652 whole entry): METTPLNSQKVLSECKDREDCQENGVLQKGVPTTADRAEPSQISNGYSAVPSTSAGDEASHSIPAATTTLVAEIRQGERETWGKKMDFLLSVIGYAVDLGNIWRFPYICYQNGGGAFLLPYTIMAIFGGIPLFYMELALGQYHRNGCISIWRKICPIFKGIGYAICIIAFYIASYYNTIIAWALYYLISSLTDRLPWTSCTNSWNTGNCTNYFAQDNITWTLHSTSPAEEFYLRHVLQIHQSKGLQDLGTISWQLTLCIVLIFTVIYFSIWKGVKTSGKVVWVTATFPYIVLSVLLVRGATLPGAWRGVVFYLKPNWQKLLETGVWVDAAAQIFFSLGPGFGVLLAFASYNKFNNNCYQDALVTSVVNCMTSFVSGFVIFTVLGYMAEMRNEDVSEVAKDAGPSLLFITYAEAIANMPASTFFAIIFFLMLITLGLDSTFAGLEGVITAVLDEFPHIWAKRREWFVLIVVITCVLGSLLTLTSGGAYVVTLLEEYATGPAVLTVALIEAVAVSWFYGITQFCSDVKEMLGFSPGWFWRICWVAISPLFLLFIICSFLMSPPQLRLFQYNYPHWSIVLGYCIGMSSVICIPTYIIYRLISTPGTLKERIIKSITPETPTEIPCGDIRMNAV
# Procedure, shortened: (§2)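 Uptake of [3H]dopamine (DAT, rat striatum) or [3H]serotonin (SERT, rat cerebral cortex) was measured with at least five triplicate concentrations spaced around the IC50. IC50 came from nonlinear curve fitting and was converted to Ki by Cheng-Prusoff. Values are mean ± SEM of 3–8 independent experiments.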
# [5] = biological target: Sodium-dependent dopamine transporter (Rattus norvegicus, UniProt P23977); test: Inhibition of DAT in rat striatum assessed as [3H]dopamine accumulation; format: tissue-based; procedure, shortened: as §2
# Sodium-dependent dopamine transporter, sequence (P23977 whole entry): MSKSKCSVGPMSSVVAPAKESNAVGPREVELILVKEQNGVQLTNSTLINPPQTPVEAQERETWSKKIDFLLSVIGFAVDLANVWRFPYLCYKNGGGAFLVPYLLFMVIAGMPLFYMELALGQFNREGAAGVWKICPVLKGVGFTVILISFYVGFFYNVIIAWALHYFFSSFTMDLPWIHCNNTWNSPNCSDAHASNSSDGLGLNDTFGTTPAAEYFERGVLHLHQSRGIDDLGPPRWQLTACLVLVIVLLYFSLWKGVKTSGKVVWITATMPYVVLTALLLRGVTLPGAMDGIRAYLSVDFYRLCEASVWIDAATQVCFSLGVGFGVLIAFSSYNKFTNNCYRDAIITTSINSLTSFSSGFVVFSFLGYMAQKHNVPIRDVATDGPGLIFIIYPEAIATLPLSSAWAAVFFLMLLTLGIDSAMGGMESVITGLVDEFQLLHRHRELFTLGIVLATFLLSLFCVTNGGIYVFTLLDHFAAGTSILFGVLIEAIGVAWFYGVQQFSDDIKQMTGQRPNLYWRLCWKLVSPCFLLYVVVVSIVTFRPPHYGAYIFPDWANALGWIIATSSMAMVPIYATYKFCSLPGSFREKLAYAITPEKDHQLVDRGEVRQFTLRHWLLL
# [6] = Inhibition of NET in rat cerebral cortex assessed as [3H]norepinephrine accumulation; format: tissue-based
# Procedure, shortened: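 Rat cerebral cortex tissue; uptake of [3H]norepinephrine via NET measured. At least five concentrations per compound, each in triplicate, spaced evenly around the IC50. IC50 obtained by nonlinear curve fitting, then converted to Ki by Cheng-Prusoff. Values are mean ± SEM of three to eight independent experiments.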
# [7] = test system: Rattus norvegicus; test: Antidepressant activity in […] Sprague-Dawley rat assessed as reduction of immobility time at 15 mg/kg, ip administered 30 mins before test by forced swimming test; format: functional, organism-based; set-up: dose 15 mg/kg
# Procedure, shortened: (§3)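 Male Sprague-Dawley rats (200–225 g), drug-naive and used once. Forced swim test: 15 min pretest swim in a water-filled glass cylinder (depth 22 cm, 24–25 °C). Drug or vehicle (10% β-hydroxypropyl cyclodextrin) was given i.p. 15 min after the pretest and again before the 5 min test swim 24 h later. Immobility was scored from video by a blinded rater.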
# [8] = test system: Rattus norvegicus; test: Antidepressant activity in […] Sprague-Dawley rat assessed as reduction of immobility time at 10 mg/kg, ip administered 1 hr before test by forced swimming test; format: functional, organism-based; set-up: dose 10 mg/kg; procedure, shortened: as §3
Compound,Ratio Ki [1],Ratio Ki [2],Ratio Ki [3],Ki [4] [µM],Ki [5] [µM],Ki [6] [µM],Activity [7],Activity [8]
c1ccc(C(c2ccccc2)[C@@H]2CC[C@H](NCc3ccccn3)CO2)cc1,0.41,0.43,0.96,0.483,0.209,–,–,–
Oc1ccc(CN[C@H]2CC[C@@H](C(c3ccccc3)c3ccccc3)OC2)cc1,–,–,–,0.0291,0.042,–,–,–
c1ccc(C(c2ccccc2)[C@@H]2CC[C@H](NCc3ccco3)CO2)cc1,1.84,0.96,1.92,0.115,0.11,0.0598,–,–
c1ccc(C(c2ccccc2)[C@@H]2CC[C@H](NCc3cccc4ccccc34)CO2)cc1,2.04,5.33,0.38,0.0888,0.473,0.232,–,–
CN(C)CCCN1c2ccccc2CCc2ccccc21,–,–,–,–,–,–,Active,–
COc1cccc([C@@H](O)CN[C@H]2CC[C@@H](C(c3ccccc3)c3ccccc3)OC2)c1,0.29,0.11,2.55,1.09,0.125,0.429,–,–
COc1cccc([C@H](O)CN[C@H]2CC[C@@H](C(c3ccccc3)c3ccccc3)OC2)c1,0.46,0.21,2.16,0.646,0.137,0.299,–,–
c1ccc(C(c2ccccc2)[C@@H]2CC[C@H](NCc3cccnc3)CO2)cc1,0.41,0.95,0.43,0.152,0.145,0.353,–,–
COc1ccc(CN[C@H]2CC[C@@H](C(c3ccccc3)c3ccccc3)OC2)cc1,–,–,–,–,0.0159,0.0293,–,–
c1ccc(C(c2ccccc2)[C@@H]2CC[C@H](NCc3ccc[nH]3)CO2)cc1,1.09,0.31,3.56,0.141,0.0432,0.0396,–,–
O[C@@H](CN[C@H]1CC[C@@H](C(c2ccccc2)c2ccccc2)OC1)c1ccc(F)cc1,0.13,0.06,2.09,1.14,0.0718,0.546,–,–
c1ccc(C(c2ccccc2)[C@@H]2CC[C@H](NCc3cccs3)CO2)cc1,0.88,0.22,3.94,0.186,0.0414,0.0472,–,–
"O[C@@H]1C[C@@H](C(c2ccccc2)c2ccccc2)OC[C@H]1NCc1ccc2[nH]ccc2c1 (single isomer, unassigned)",–,–,–,–,0.0852,–,–,–
O[C@H](CN[C@H]1CC[C@@H](C(c2ccccc2)c2ccccc2)OC1)c1ccccc1,0.18,0.07,2.67,0.796,0.054,0.298,–,–
O[C@H](CN[C@H]1CC[C@@H](C(c2ccccc2)c2ccccc2)OC1)c1ccc(F)cc1,0.48,0.13,3.72,0.825,0.106,0.222,–,–
Oc1cccc(CN[C@H]2CC[C@@H](C(c3ccccc3)c3ccccc3)OC2)c1,0.81,0.78,1.04,0.0401,0.0313,0.0385,–,Active
Oc1ccccc1CN[C@H]1CC[C@@H](C(c2ccccc2)c2ccccc2)OC1,1.25,0.45,2.75,0.44,0.2,0.16,–,–
c1ccc(C(c2ccccc2)[C@@H]2CC[C@H](NCc3ccncc3)CO2)cc1,0.06,0.03,1.92,0.889,0.0283,0.462,–,–
O[C@@H](CN[C@H]1CC[C@@H](C(c2ccccc2)c2ccccc2)OC1)c1ccccc1,0.9,0.15,5.78,0.936,0.145,0.162,–,–
